{"source": "ChEMBL document CHEMBL3108756", "about": "“Evaluation of aminohydantoins as a novel class of antimalarial agents” (ACS Med Chem Lett, 2014)", "key": {"[1]": {"molecular_target": "T1, Cytochrome P450 1A2 (Homo sapiens, UniProt P05177)", "T1 sequence (P05177 whole entry)": "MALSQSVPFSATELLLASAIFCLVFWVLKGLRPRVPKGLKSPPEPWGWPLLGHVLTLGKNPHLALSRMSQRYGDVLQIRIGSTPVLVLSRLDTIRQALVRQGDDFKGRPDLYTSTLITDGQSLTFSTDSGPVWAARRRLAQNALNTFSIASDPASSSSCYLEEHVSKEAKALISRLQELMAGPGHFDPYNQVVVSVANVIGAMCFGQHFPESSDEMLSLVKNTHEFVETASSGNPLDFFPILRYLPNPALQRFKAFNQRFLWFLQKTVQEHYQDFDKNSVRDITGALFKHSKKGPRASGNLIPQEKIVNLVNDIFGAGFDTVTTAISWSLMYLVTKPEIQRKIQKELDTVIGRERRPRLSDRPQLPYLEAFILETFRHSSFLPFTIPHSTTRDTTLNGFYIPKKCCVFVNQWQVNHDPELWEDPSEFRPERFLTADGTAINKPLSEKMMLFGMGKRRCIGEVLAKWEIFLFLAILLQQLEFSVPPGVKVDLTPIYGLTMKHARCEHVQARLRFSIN", "test": "Inhibition of human recombinant CYP1A2 after 30 mins", "format": "ADME", "conditions": "recombinant enzyme, 0.5 h"}, "[2]": {"tested_on": "Liver microsome", "test": "Metabolic stability in rat liver microsomes at 1 uM after 5 to 30 mins", "format": "ADME"}, "[3]": {"tested_on": "Plasmodium falciparum", "test": "Antimalarial activity against chloroquine-sensitive Plasmodium falciparum 3D7 infected in […] after 48 hrs by SYBR Green I-based fluorescence method", "format": "functional, organism-based"}, "[4]": {"tested_on": "Plasmodium chabaudi", "test": "Antimalarial activity against Plasmodium chabaudi ASS infected in NIH mouse assessed as inhibition of parasitemia at 100 mg/kg, po qd for 4 days", "format": "functional", "conditions": "96 h", "in_short": "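Mice infected with P. chabaudi were given oral doses once daily for four days, starting four hours after infection. Parasitemia was read on Day 4 postinoculation and expressed as percent inhibition of parasitemia.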"}, "[5]": {"molecular_target": "Cytochrome P450 2D6 (Homo sapiens, UniProt P10635)", "sequence (P10635 whole entry)": "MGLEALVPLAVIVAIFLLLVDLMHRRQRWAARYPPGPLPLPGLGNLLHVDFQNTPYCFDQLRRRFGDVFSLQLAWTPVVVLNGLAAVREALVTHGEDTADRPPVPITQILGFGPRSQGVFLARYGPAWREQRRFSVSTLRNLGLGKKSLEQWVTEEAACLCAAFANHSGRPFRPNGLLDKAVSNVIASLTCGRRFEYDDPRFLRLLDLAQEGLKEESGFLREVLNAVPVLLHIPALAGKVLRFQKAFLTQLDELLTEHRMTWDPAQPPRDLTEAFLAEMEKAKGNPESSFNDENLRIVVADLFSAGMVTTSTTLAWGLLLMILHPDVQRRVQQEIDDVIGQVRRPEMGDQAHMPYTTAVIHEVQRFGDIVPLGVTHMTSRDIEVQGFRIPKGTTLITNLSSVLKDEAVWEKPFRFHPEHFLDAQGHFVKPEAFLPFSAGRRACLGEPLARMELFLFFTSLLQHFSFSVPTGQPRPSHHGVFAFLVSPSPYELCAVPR", "test": "Inhibition of human recombinant CYP2D6 after 30 mins", "format": "ADME", "conditions": "recombinant enzyme, 0.5 h"}, "[6]": {"test": "Selectivity ratio of IC50 for human cathepsin E to IC50 for Plasmodium falciparum plasmepsin-2"}, "[7]": {"test": "Metabolic stability in mouse liver microsomes at 1 uM after 5 to 30 mins", "format": "ADME, Microsome"}, "[8]": {"test": "Selectivity ratio of IC50 for human cathepsin D to IC50 for Plasmodium falciparum plasmepsin-2"}, "[9]": {"tested_on": "Plasmodium falciparum", "test": "Antimalarial activity against chloroquine and pyrimethamine-resistant Plasmodium falciparum Dd2 infected in […] after 48 hrs by SYBR Green I-based fluorescence method", "format": "functional", "conditions": "Dd2, 48 h"}, "[10]": {"tested_on": "Liver microsome", "test": "Metabolic stability in human liver microsomes at 1 uM after 5 to 30 mins", "format": "ADME"}, "[11]": {"molecular_target": "Cytochrome P450 3A4 (Homo sapiens, UniProt P08684)", "sequence (P08684 whole entry)": "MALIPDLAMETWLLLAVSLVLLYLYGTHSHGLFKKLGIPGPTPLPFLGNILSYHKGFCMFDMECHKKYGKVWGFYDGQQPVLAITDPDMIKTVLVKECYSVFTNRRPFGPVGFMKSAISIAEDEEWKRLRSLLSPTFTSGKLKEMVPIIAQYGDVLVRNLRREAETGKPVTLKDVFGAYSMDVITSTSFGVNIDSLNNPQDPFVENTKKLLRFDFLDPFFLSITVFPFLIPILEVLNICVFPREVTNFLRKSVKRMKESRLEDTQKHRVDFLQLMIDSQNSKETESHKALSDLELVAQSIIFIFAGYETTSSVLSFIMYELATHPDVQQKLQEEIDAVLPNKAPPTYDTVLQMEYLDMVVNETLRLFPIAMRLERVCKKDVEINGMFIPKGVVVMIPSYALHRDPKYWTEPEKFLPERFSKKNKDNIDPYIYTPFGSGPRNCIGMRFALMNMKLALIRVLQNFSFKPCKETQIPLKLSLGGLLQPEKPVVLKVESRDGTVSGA", "test": "Inhibition of human recombinant CYP3A4 after 30 mins", "format": "ADME", "conditions": "recombinant enzyme, 0.5 h"}, "[12]": {"test": "Selectivity ratio of IC50 for human BACE1 to IC50 for Plasmodium falciparum plasmepsin-2"}, "[13]": {"tested_on": "HepG2", "test": "Cytotoxicity against human HepG2 cells after 72 hrs", "format": "cell-based", "conditions": "hepg2, 72 h"}, "[14]": {"tested_on": "Mus musculus", "test": "Toxicity in Plasmodium chabaudi ASS infected NIH mouse assessed as survival at 10 to 300 mg/kg, po qd for 4 days", "format": "organism-based", "set-up": "dose 10-300 mg/kg, route oral", "conditions": "in vivo, 96 h"}, "[15]": {"tested_on": "Plasmodium falciparum", "test": "Antimalarial activity against chloroquine-sensitive Plasmodium falciparum 3D7 infected in […] after 72 hrs by SYBR Green I-based fluorescence method", "format": "functional, organism-based", "conditions": "3D7, 72 h"}, "[16]": {"molecular_target": "Cytochrome P450 2C9 (Homo sapiens, UniProt P11712)", "sequence (P11712 whole entry)": "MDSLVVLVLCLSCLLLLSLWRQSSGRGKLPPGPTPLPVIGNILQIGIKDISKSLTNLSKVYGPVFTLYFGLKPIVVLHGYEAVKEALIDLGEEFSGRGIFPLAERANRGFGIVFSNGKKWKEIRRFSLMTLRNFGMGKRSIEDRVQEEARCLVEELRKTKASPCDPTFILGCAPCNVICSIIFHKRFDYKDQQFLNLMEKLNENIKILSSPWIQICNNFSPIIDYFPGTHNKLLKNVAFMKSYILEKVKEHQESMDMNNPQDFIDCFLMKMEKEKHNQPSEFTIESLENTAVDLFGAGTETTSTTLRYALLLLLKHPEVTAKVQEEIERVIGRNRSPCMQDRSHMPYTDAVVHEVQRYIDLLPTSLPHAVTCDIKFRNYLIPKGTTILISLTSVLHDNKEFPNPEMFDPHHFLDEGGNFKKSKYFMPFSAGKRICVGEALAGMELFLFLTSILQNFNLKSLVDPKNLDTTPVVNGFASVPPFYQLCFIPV", "test": "Inhibition of human recombinant CYP2C9 after 30 mins", "format": "ADME", "conditions": "recombinant enzyme, 0.5 h"}, "[17]": {"molecular_target": "Cytochrome P450 2C19 (Homo sapiens, UniProt P33261)", "sequence (P33261 whole entry)": "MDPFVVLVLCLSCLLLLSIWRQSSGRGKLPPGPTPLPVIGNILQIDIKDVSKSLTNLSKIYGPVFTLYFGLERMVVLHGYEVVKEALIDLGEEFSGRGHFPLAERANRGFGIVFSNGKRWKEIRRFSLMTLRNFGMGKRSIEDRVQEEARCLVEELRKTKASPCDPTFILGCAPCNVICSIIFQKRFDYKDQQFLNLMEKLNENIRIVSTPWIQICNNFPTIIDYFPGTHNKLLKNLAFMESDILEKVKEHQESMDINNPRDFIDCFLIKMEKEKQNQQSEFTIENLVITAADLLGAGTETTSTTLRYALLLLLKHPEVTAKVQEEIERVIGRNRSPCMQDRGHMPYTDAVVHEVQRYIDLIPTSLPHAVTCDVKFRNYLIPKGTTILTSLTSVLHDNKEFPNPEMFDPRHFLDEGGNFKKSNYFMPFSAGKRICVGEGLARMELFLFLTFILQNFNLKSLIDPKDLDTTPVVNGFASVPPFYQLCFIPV", "test": "Inhibition of human recombinant CYP2C19 after 30 mins", "format": "ADME", "conditions": "recombinant enzyme, 0.5 h"}, "[18]": {"tested_on": "Plasmodium chabaudi", "test": "Antimalarial activity against Plasmodium chabaudi ASS infected in NIH mouse assessed as inhibition of parasitemia at 150 to 300 mg/kg, po qd for 4 days", "format": "functional", "conditions": "dose mg/kg 150-300"}, "[19]": {"molecular_target": "Plasmepsin V (Plasmodium falciparum (isolate 3D7)) (UniProt Q8I6Z5)", "sequence (Q8I6Z5 whole entry, looked up)": "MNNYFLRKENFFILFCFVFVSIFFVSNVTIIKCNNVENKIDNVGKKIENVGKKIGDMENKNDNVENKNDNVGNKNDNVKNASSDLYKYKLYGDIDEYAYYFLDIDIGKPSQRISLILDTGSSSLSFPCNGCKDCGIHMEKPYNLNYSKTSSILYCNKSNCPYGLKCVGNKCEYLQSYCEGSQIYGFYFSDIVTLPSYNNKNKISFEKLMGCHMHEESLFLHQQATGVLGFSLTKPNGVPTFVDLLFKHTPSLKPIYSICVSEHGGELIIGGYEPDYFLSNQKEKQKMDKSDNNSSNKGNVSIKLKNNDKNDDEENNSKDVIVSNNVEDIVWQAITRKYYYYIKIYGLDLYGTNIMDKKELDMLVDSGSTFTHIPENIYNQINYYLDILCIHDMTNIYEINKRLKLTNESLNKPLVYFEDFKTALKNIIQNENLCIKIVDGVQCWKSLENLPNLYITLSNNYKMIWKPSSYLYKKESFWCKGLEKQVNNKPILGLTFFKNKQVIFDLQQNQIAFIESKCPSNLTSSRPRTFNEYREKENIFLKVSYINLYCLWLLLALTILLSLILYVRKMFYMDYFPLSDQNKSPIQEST", "test": "(§1) Inhibition of Plasmodium falciparum […] plasmepsin-5 using DABCYL-GNKRTLAQKQG-EDANS as substrate measured every 15 mins of 75 mins by fluorescence assay"}, "[20]": {"tested_on": "Plasmodium falciparum", "test": "Antimalarial activity against Plasmodium falciparum", "format": "functional, organism-based"}, "[21]": {"molecular_target": "Plasmepsin V (Plasmodium falciparum (isolate 3D7), UniProt Q8I6Z5)", "sequence (Q8I6Z5 whole entry)": "as the sequence (Q8I6Z5 whole entry, looked up) above", "test": "as §1"}}, "note": "Calls of active or inactive are those of the source. The calls are words filed in the database; no cut-off is given here."}
{"compound": "COc1ccc(C2(c3ccc(OC)cc3)NC(=N)N(C3CCCCC3)C2=O)cc1", "values": [{"measurement": "inhibition (INH)", "setting": "[1]", "result": "Not Active"}, {"measurement": "Stability", "setting": "[2]", "result": "Stable"}, {"measurement": "inhibition", "setting": "[3]", "result": "Active"}, {"measurement": "inhibition in vivo at 100 mg/kg", "setting": "[4]", "result": 89, "unit": "%"}, {"measurement": "inhibition (INH)", "setting": "[5]", "result": "Not Active"}, {"measurement": "Ratio IC50", "setting": "[6]", "result": 300}, {"measurement": "Stability", "setting": "[7]", "result": "Stable"}, {"measurement": "Ratio IC50", "setting": "[8]", "result": "> 1000"}, {"measurement": "IC50", "setting": "[9]", "result": 480, "unit": "nM"}, {"measurement": "Stability", "setting": "[10]", "result": "Stable"}, {"measurement": "inhibition (INH)", "setting": "[11]", "result": "Active"}, {"measurement": "Ratio IC50", "setting": "[12]", "result": "> 1000"}, {"measurement": "Activity", "setting": "[13]", "result": "Toxic"}, {"measurement": "Activity", "setting": "[14]", "result": "Non-toxic"}, {"measurement": "IC50", "setting": "[15]", "result": 463, "unit": "nM"}, {"measurement": "inhibition (INH)", "setting": "[16]", "result": "Not Active"}, {"measurement": "inhibition (INH)", "setting": "[17]", "result": "Not Active"}, {"measurement": "inhibition (INH)", "setting": "[18]", "result": 100, "unit": "%"}, {"measurement": "inhibition", "setting": "[19]", "result": "inactive"}]}
{"compound": "CCC(CN1C(=N)NC(c2ccccc2)(c2ccccc2)C1=O)c1ccccc1", "note": "(racemic)", "values": [{"measurement": "IC50", "setting": "[20]", "result": 140, "unit": "nM"}, {"measurement": "IC50", "setting": "[15]", "result": 2760, "unit": "nM"}, {"measurement": "IC50", "setting": "[21]", "result": 977, "unit": "nM"}]}
